Assay results gathered from unrelated publications.
SYK: Tyrosine-protein kinase SYK (SYK, Homo sapiens, UniProt P43405)
HTR1B: 5-hydroxytryptamine receptor 1B (HTR1B, Homo sapiens, UniProt P28222)
PDE4D: 3',5'-cyclic-AMP phosphodiesterase 4D (PDE4D, Homo sapiens, UniProt Q08499)
F2: Prothrombin (F2, Homo sapiens, UniProt P00734)
CDK7 with cyclin H: Cyclin-dependent kinase 7, with cyclin H (CDK7, Homo sapiens, UniProt P50613)

Compound | target | assay | setting | inhibition [%]
C#Cc1n[nH]c2c(-c3cn([C@@H](C)c4ccccc4)c(=O)[nH]c3=O)cc(F)cc12 | SYK | enzyme activity, inhibitor | 0.1 µM | 1.6
COc1cc(Nc2ncc(F)c(Nc3ccc4c(n3)NC(=O)C(C)(C)O4)n2)cc(OC)c1OC | Serine/threonine-protein kinase MAK (MAK, Homo sapiens, UniProt P20794) | binding, competition with immobilised ligand | 10 µM | 0
Clc1ccc2c(C3CCN(CCc4c[nH]c5ccccc45)CC3)c[nH]c2c1 | HTR1B | ligand displacement, radioligand | 10 µM | 100
O=C(O)CCCCCCCC(=O)O | PDE4D | enzyme activity, inhibitor, radiometric | 50 µM | 47.1
CN(C)C(=O)COC(=O)Cc1ccc(OC(=O)c2ccc(NC(=N)N)cc2)cc1 | F2 | enzyme activity, inhibitor | 50 µM | 99.1
Cn1cc(-c2cccc(N3CCc4c(sc5c4CC(C)(C)C5)C3=O)c2CO)cc(Nc2ccncn2)c1=O | Protein kinase C gamma type (PRKCG, Homo sapiens, UniProt P05129) | enzyme activity, inhibitor | 1 µM | -1
C=CCc1ccc(O)c(-c2cc(CC=C)ccc2O)c1 | PDE4D | enzyme activity, inhibitor, radiometric | 50 µM | 42.7
COc1cc2c(cc1OC)[C@@]13CCN4CC5=CCO[C@H]6CC(=O)N2[C@H]1[C@H]6[C@H]5C[C@H]43 | CDK7 with cyclin H | enzyme activity, inhibitor, ADP detection | 10 µM | 28.4
Cc1cc(O)c2c(c1)C(=O)c1cc(O)cc(O)c1C2=O | PDE4D | enzyme activity, inhibitor, radiometric | 50 µM | 45.4
C#Cc1n[nH]c2c(-c3cn(C(C)c4ccccn4)c(=O)[nH]c3=O)cc(F)cc12 (stereo not drawn) | SYK | enzyme activity, inhibitor | 1 µM | -7.5
O=c1c(O)c(-c2ccc(O)c(O)c2)oc2cc(O)cc(O)c12 | PDE4D | enzyme activity, inhibitor, radiometric | 5 µM | 75.2
C=C[C@H]1CN2CC[C@H]1C[C@H]2[C@H](O)c1ccnc2ccccc12 | CDK7 with cyclin H | enzyme activity, inhibitor, ADP detection | 10 µM | -25.5
C[C@H](C(=O)N[C@H]1COc2ccccc2[C@@H]1S(C)(=O)=O)c1ccc(F)cc1 | Phospholipase A2, major isoenzyme (PLA2G1B, Sus scrofa, UniProt P00592) | cell-free assay, inhibitor | 10 µM | -6
C[C@@H]1CC[C@@]2(NC1)O[C@H]1C[C@H]3[C@@H]4CC=C5C[C@@H](O)CC[C@]5(C)[C@H]4CC[C@]3(C)[C@H]1[C@@H]2C | CDK7 with cyclin H | enzyme activity, inhibitor, ADP detection | 10 µM | 22.4
O=C(/C=C/c1ccc(O)cc1)c1ccc(O)cc1O | PDE4D | enzyme activity, inhibitor, radiometric | 5 µM | -6.18
COc1cc2c3c(c1OC)-c1cc4c(cc1CC3N(C)CC2)OCO4 (racemic) | HTR1B | ligand displacement, radioligand | 10 µM | 100
COc1cc2c(c(OC)c1OC)-c1ccc(OC)c(=O)cc1[C@@H](NC(C)=O)CC2 | CDK7 with cyclin H | enzyme activity, inhibitor, ADP detection | 10 µM | -0.4
c1ccc(C(NCCNC(c2ccccc2)c2ccccc2)c2ccccc2)cc1 | 3-hydroxy-3-methylglutaryl-coenzyme A reductase (HMGCR, Homo sapiens, UniProt P04035) | enzyme activity, inhibitor | 10 µM | -2
O=C(Nc1ccc2c(c1)B(O)OC2)c1cccc(OCc2ccc(Cl)cc2)c1 | F2 | enzyme activity, inhibitor | 50 µM | 13.7
C=C(C)[C@@H]1CC=C2C(=CC[C@]3(C)[C@@H]([C@@H](CCC=C(C)C)C(=O)O)[C@H](O)C[C@@]23C)[C@@]1(C)CCC(=O)O | PDE4D | enzyme activity, inhibitor, radiometric | 5 µM | 54.3
CC(C)(C)[C@]1(O)CC2OC(=O)CC23C(=O)OC2OC(=O)[C@H](O)C231 (stereo partly drawn) | CDK7 with cyclin H | enzyme activity, inhibitor, ADP detection | 10 µM | 2.1
CC(C)N1CCC[C@H]1CNC(=O)c1cn(C2CCCC2)c(=O)c2c1c1ccccc1n2C | Prostaglandin E2 receptor EP4 subtype (PTGER4, Homo sapiens, UniProt P35408) | ligand displacement, radioligand | 10 µM | 30
O=c1c(O[C@@H]2O[C@H](CO)[C@@H](O)[C@H](O)[C@H]2O)c(-c2ccc(O)cc2)oc2cc(O)cc(O)c12 | PDE4D | enzyme activity, inhibitor, radiometric | 50 µM | 20.2
COc1cc(CNC(=O)CCCC/C=C/C(C)C)ccc1O | CDK7 with cyclin H | enzyme activity, inhibitor, ADP detection | 10 µM | 31.4
C=CCc1ccc(O)c(-c2ccc(O)c(CC=C)c2)c1 | PDE4D | enzyme activity, inhibitor, radiometric | 50 µM | 25.6
COc1ccc(CC2NCCc3cc(OC)c(OC)cc32)cc1OC (stereo not drawn) | CDK7 with cyclin H | enzyme activity, inhibitor, ADP detection | 10 µM | 22.5
O=C(Nc1cccnn1)N1CCN([C@@H]2CCOc3cc(C(F)(F)F)ccc32)CC1 | Bombesin receptor subtype-3 (BRS3, Homo sapiens, UniProt P32247) | cell-free assay | 20 µM | 37
